In ChEMBL document CHEMBL1140447, “Synthesis and antimuscarinic properties of quinuclidin-3-yl 1,2,3,4-tetrahydroisoquinoline-2-carboxylate derivatives as novel muscarinic receptor antagonists” (J Med Chem, 2005):
“And” between values parts separate entries of the source, which are not always exact repeats. Identical values can stand only once.

Columns and labels:
[1] = target: T1, Muscarinic acetylcholine receptor M2 (Rattus norvegicus, UniProt P10980); assay: Binding affinity for rat heart muscarinic acetylcholine receptor M2 using [3H]quinuclidinyl benzilate
T1 sequence (P10980 whole entry): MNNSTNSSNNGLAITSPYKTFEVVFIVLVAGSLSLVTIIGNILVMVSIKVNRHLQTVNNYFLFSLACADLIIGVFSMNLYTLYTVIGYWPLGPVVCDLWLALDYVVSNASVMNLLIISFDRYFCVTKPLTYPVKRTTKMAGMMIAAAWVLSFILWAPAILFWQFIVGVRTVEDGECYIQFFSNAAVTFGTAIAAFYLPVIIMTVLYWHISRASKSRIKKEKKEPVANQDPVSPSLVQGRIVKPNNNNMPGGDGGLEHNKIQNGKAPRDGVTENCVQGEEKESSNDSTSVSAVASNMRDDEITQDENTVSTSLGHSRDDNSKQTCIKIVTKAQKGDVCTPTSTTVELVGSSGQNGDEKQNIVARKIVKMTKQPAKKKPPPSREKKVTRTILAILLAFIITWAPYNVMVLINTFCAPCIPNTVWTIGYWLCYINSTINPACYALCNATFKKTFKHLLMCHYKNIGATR

Rattus norvegicus [2] = assay: Intravenous dose required to inhibit rhythmic contraction of urinary bladder in urethane (1.0 g/kg s.c.) anesthetized female wistar rats; assay type: functional
In short: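 Each rat received escalating intravenous doses, giving a dose–response curve per animal. The fall in intravesical pressure was read 5–10 min after each dose. ED30 is the dose that cut peak intravesical pressure by 30%. Values are means ± SEM.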

Rattus norvegicus [3] = assay: Intravenous dose required to inhibit oxotremorine induced salivary secretion in urethane ([…] i.p.) anesthetized male wistar rats; assay type: functional; settings: for ED50: Rattus norvegicus, read-out: ID50 (the source's name)
Rattus norvegicus [4] = species: Rattus norvegicus; assay: Selectivity index calculated as ID50/ED30
Rattus norvegicus [5] = assay: M2 antagonism measured as effect (i.v.) on oxotremorine induced bradycardia in pithed rats; assay type: functional
In short: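 Bradycardia was evoked in pithed rats by an iv oxotremorine dose–response challenge, with compounds given 15 min beforehand. DR10 is the compound dose that shifts the oxotremorine curve 10-fold to the right. Values are reported with 95% confidence limits.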

Rattus norvegicus [6] = assay: M1 antagonism measured as effect (i.v.) on McN-A343 induced pressor response in pithed rats; assay type: functional; settings: iv, read-out: ID50 (the source's name)
In short: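 Compounds were given iv 15 min before McN-A343 (3 μmol/kg iv) in pithed rats, with the pressor response recorded.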

[7] = Rattus norvegicus, read-out: ED30

| Compound | Ki [1] | ED30 (Rattus norvegicus [2]; [7]) | ED50 (Rattus norvegicus [3]) | other results |
| --- | --- | --- | --- | --- |
| O=C(O[C@@H]1CN2CCC1CC2)N1CCc2ccccc2[C@H]1c1ccccc1 | 1.6 µM | – | – | – |
| O=C(O[C@H]1CN2CCC1CC2)N1CCc2ccccc2C1c1ccccc1 (some centres not stated) | 0.028 µM | – | – | – |
| O=C(O[C@H]1CN2CCC1CC2)N1CC(O)c2ccccc2C1c1ccccc1 (some centres not stated) | 1.8 µM and 0.48 µM | – | – | – |
| NC(=O)C(c1ccccc1)(c1ccccc1)[C@@H]1CCN(CCc2ccc3c(c2)CCO3)C1 [DARIFENACIN] | – | 0.058 mg/kg | 0.11 mg/kg | Selectivity index (Rattus norvegicus [4]): 1.9 |
| O=C(O[C@H]1CN2CCC1CC2)N1CCc2ccccc2C1c1cccs1 (some centres not stated) | 0.013 µM and 0.093 µM | – | – | – |
| O=C(O[C@@H]1CN2CCC1CC2)N1CCc2ccccc2[C@@H]1c1ccccc1 | 3.5 µM | – | – | – |
| O=C(O[C@H]1CN2CCC1CC2)N1Cc2ccccc2C1c1ccccc1 (some centres not stated) | 0.44 µM | – | – | – |
| O=C(O[C@H]1CN2CCC1CC2)N1CCc2ccccc2C1C1CCCCC1 (some centres not stated) | 0.022 µM and 0.039 µM | – | – | – |
| CCN(CC)CC#CCOC(=O)C(O)(c1ccccc1)C1CCCCC1 (configuration not stated) [OXYBUTYNIN] | – | 0.2 mg/kg | 0.17 mg/kg | ED30 (Rattus norvegicus [2]): 0.2 mg/kg; ID50 (Rattus norvegicus [3]): 0.17 mg/kg; DR10 (Rattus norvegicus [5]): 1.6 mg/kg; ED50 (Rattus norvegicus [6]): 1.1 mg/kg |
| O=C(O[C@H]1CN2CCC1CC2)N1C[C@H](O)c2ccccc2[C@H]1c1ccccc1 | 1.7 µM | – | – | – |
| O=C(O[C@H]1CN2CCC1CC2)N1C[C@@H](O)c2ccccc2[C@@H]1c1ccccc1 | 0.85 µM | – | – | – |
| O=C(O[C@H]1CN2CCC1CC2)N1CCc2ccccc2C1c1ccsc1 (single isomer, unassigned; 12a) | 0.015 µM | 0.016 mg/kg | 0.11 mg/kg | – |
| O=C(O[C@H]1CN2CCC1CC2)N1Cc2ccccc2C(c2ccccc2)C1 (some centres not stated) | > 1 µM | – | – | – |
| O=C(O[C@H]1CN2CCC1CC2)N1CCc2ccccc2[C@H]1c1ccccc1 | 0.0087 µM | 0.036 mg/kg | 0.12 mg/kg | – |
| O=C(NC(c1ccccc1)c1ccccc1)OC1CN2CCC1CC2 (configuration not stated) | 0.0068 µM | – | – | – |
| O=C(O[C@H]1CN2CCC1CC2)N1CCc2ccccc2C1c1ccsc1 (single isomer, unassigned; 12b) | 0.11 µM | 0.24 mg/kg | 1.3 mg/kg | – |
| O=C(O[C@H]1CN2CCC1CC2)N1CCc2ccccc2[C@@H]1c1ccccc1 [SOLIFENACIN] | 0.12 µM | 0.18 mg/kg | 2.1 mg/kg | DR10 (Rattus norvegicus [5]): 4.2 mg/kg; ED50 (Rattus norvegicus [6]): 2.8 mg/kg |
| Cc1ccc(O)c([C@H](CCN(C(C)C)C(C)C)c2ccccc2)c1 [TOLTERODINE] | – | 0.06 mg/kg | 0.26 mg/kg | Selectivity index (Rattus norvegicus [4]): 4.3 |
